Data on two compounds can be found in ChEMBL document CHEMBL5360562 (Eur J Med Chem, 2023).

Series [1] has as its system Acinetobacter baumannii. As to the kind of experiment: Antibacterial activity against Acinetobacter baumannii AB5075 assessed as reduction in bacterial growth incubated for 16 hrs by broth microdilution method. The format is functional. A general note: In broth dilution the organism is exposed to a series of concentrations in liquid medium.
Series [2] has as its system Acinetobacter baumannii. As to the kind of experiment: Potentiation of Clarithromycin antibacterial activity against Acinetobacter baumannii AB5075 assessed as clarithromycin MIC at 30 uM incubated for 16 hrs by broth microdilution method. The format is functional.
Series [3] concerns Acinetobacter baumannii. As to the kind of experiment: Potentiation of Clarithromycin antibacterial activity against Acinetobacter baumannii AB5075 assessed as clarithromycin MIC at 7.5 uM incubated for 16 hrs by broth microdilution method. The format is functional.
For series [4], the system named is Acinetobacter baumannii. As to the kind of experiment: Potentiation of Clarithromycin antibacterial activity against Acinetobacter baumannii AB5075 assessed as fold reduction in clarithromycin MIC at 30 uM incubated for 16 hrs by broth microdilution method. It counts as functional. The essentials: (§1)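 Checkerboard-style potentiation by broth microdilution. 6 h day cultures in CAMHB diluted to 5×10^5 CFU/mL. Adjuvant added from 10 mM DMSO stock at fixed concentration throughout. […] Controls: antibiotic alone, adjuvant alone, media only. Incubated stationary at 37 °C for 16 h. MIC is lowest concentration with no visible growth; fold reduction taken against the antibiotic-alone lane.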

Series [5] relates to Acinetobacter baumannii. As to the kind of experiment: Potentiation of Clarithromycin antibacterial activity against Acinetobacter baumannii AB5075 assessed as clarithromycin MIC at 20 uM incubated for 16 hrs by broth microdilution method. The format is functional.
Series [6] deals with Acinetobacter baumannii. As to the kind of experiment: Potentiation of Clarithromycin antibacterial activity against Acinetobacter baumannii AB5075 assessed as reduction in clarithromycin MIC at 20 uM incubated for 16 hrs by broth microdilution method. It counts as functional.
The test system of series [7] is Acinetobacter baumannii. As to the kind of experiment: Potentiation of Clarithromycin antibacterial activity against Acinetobacter baumannii AB5075 assessed as clarithromycin MIC at 10 uM incubated for 16 hrs by broth microdilution method. The format is functional.
Series [8] has as its system Acinetobacter baumannii. As to the kind of experiment: Potentiation of Azithromycin antibacterial activity against Acinetobacter baumannii AB5075 assessed as azithromycin MIC at 30 uM incubated for 16 hrs by broth microdilution method. The format is functional.
Series [9] concerns Acinetobacter baumannii. As to the kind of experiment: Potentiation of Azithromycin antibacterial activity against Acinetobacter baumannii AB5075 assessed as azithromycin MIC at 20 uM incubated for 16 hrs by broth microdilution method. The format is functional.
In series [10] the test system is Acinetobacter baumannii. As to the kind of experiment: Potentiation of Azithromycin antibacterial activity against Acinetobacter baumannii AB5075 assessed as azithromycin MIC at 10 uM incubated for 16 hrs by broth microdilution method. The format is functional.
In series [11] the test system is Acinetobacter baumannii. As to the kind of experiment: Potentiation of erythromycin antibacterial activity against Acinetobacter baumannii AB5075 assessed as erythromycin MIC at 30 uM incubated for 16 hrs by broth microdilution method. It counts as functional.
Series [12] deals with Acinetobacter baumannii. As to the kind of experiment: Potentiation of erythromycin antibacterial activity against Acinetobacter baumannii AB5075 assessed as erythromycin MIC at 20 uM incubated for 16 hrs by broth microdilution method. The format is functional.
Series [13] relates to Acinetobacter baumannii. As to the kind of experiment: Potentiation of erythromycin antibacterial activity against Acinetobacter baumannii AB5075 assessed as erythromycin MIC at 10 uM incubated for 16 hrs by broth microdilution method. It counts as functional.
The test system of series [14] is Acinetobacter baumannii. As to the kind of experiment: Potentiation of rifampicin antibacterial activity against Acinetobacter baumannii AB5075 assessed as rifampicin MIC at 30 uM incubated for 16 hrs by broth microdilution method. The format is functional.
Series [15] deals with Acinetobacter baumannii. As to the kind of experiment: Potentiation of rifampicin antibacterial activity against Acinetobacter baumannii AB5075 assessed as rifampicin MIC at 20 uM incubated for 16 hrs by broth microdilution method. It counts as functional.
For series [16], the system named is Acinetobacter baumannii. As to the kind of experiment: Potentiation of rifampicin antibacterial activity against Acinetobacter baumannii AB5075 assessed as rifampicin MIC at 10 uM incubated for 16 hrs by broth microdilution method. The format is functional.
In series [17] the test system is Acinetobacter baumannii. As to the kind of experiment: Potentiation of Clarithromycin antibacterial activity against Acinetobacter baumannii AB5075 assessed as clarithromycin MIC at 5 uM incubated for 16 hrs by broth microdilution method. It counts as functional.
The test system of series [18] is Acinetobacter baumannii. As to the kind of experiment: Potentiation of Clarithromycin antibacterial activity against Acinetobacter baumannii AB5075 assessed as fold reduction in clarithromycin MIC at 7.5 uM incubated for 16 hrs by broth microdilution method. It counts as functional. The essentials: as §1
Series [19] concerns Acinetobacter baumannii. As to the kind of experiment: Potentiation of Clarithromycin antibacterial activity against Acinetobacter baumannii AB5075 assessed as fold reduction in clarithromycin MIC at 10 uM incubated for 16 hrs by broth microdilution method. The format is functional. The essentials:
as §1

A short description of series [20]: Antiproliferative against human HepG2 cells assessed as reduction in cell viability incubated for 24 hrs by XTT assay. It counts as toxicity, cell-based. For orientation: Tetrazolium assays rely on reduction of a dye to a coloured formazan, in cell work by metabolically active cells.
Series [21] can be described thus: Therapeutic index, ratio of IC50 for antiproliferative against human HepG2 cells assessed as reduction in cell viability to MIC for potentiation of Clarithromycin antibacterial activity against Acinetobacter baumannii […] assessed as clarithromycin MIC. It counts as toxicity, cell-based. Particulars: read-out: TI.
For series [22], the system named is Acinetobacter baumannii. As to the kind of experiment: Potentiation of Clarithromycin antibacterial activity against Acinetobacter baumannii AB967 assessed as clarithromycin MIC at 10 uM incubated for 16 hrs by broth microdilution method. It counts as functional.
In series [23] the test system is Acinetobacter baumannii. As to the kind of experiment: Potentiation of Clarithromycin antibacterial activity against Acinetobacter baumannii AB3560 assessed as clarithromycin MIC at 10 uM incubated for 16 hrs by broth microdilution method. It counts as functional.
The test system of series [24] is Acinetobacter baumannii. As to the kind of experiment: Potentiation of Clarithromycin antibacterial activity against Acinetobacter baumannii AB3785 assessed as clarithromycin MIC at 10 uM incubated for 16 hrs by broth microdilution method. The format is functional.
The test system of series [25] is Acinetobacter baumannii. As to the kind of experiment: Potentiation of Clarithromycin antibacterial activity against Acinetobacter baumannii AB4498 assessed as clarithromycin MIC at 10 uM incubated for 16 hrs by broth microdilution method. It counts as functional.
For series [26], the system named is Acinetobacter baumannii. As to the kind of experiment: Potentiation of Clarithromycin antibacterial activity against Acinetobacter baumannii AB5674 assessed as clarithromycin MIC at 10 uM incubated for 16 hrs by broth microdilution method. It counts as functional.
Series [27] relates to Acinetobacter baumannii. As to the kind of experiment: Potentiation of Clarithromycin antibacterial activity against Acinetobacter baumannii AB5711 assessed as clarithromycin MIC at 10 uM incubated for 16 hrs by broth microdilution method. The format is functional.
For series [28], the system named is Acinetobacter baumannii. As to the kind of experiment: Potentiation of Azithromycin antibacterial activity against Acinetobacter baumannii AB5075 assessed as azithromycin MIC at 7.5 uM incubated for 16 hrs by broth microdilution method. The format is functional.
For series [29], the system named is Acinetobacter baumannii. As to the kind of experiment: Potentiation of erythromycin antibacterial activity against Acinetobacter baumannii AB5075 assessed as erythromycin MIC at 7.5 uM incubated for 16 hrs by broth microdilution method. The format is functional.
Series [30] has as its system Acinetobacter baumannii. As to the kind of experiment: Potentiation of rifampicin antibacterial activity against Acinetobacter baumannii AB5075 assessed as fold reduction in rifampicin MIC at 10 uM incubated for 16 hrs by broth microdilution method. The format is functional.
The nature of series [31]: Stability of compound in human plasma assessed as parent compound remaining measured at 4 hrs. The format is ADME, cell-free. The essentials: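 Compound at 20 μM final in human plasma (from 10 mM DMSO stock), 37 °C; aliquots at 0, 30, 60, 120, 240 min quenched in internal standard in 1:1 ACN/MeOH, centrifuged, supernatant analysed by UPLC-MRM. Peak-area ratio to internal standard expressed as % parent remaining relative to 0 min; half-life calculated.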

Series [32] in a line: Metabolic stability in human liver microsomes assessed as parent compound remaining in presence of NADPH measured at 1 hr by UV-UPLC analysis. The format is ADME, Microsome. Background: Liver microsomes are a subcellular fraction often used to study metabolism.

Broadly, the MIC is the lowest concentration found to suppress growth. By IC50 is commonly meant the concentration at which inhibition is half-maximal.

As for `Nc1nc(-c2ccc(NC(=O)Nc3ccc(-c4c[nH]c(N)n4)cc3)cc2)c[nH]1`, the MIC in series [1] was above 200 µM; in series [2] it was 0.125 µg/mL; in [3], 8 µg/mL; in series [5] it was 0.5 µg/mL; in series [7], 4 µg/mL; in series [8] it was 0.5 µg/mL. In addition, the minimum inhibitory concentration (MIC) in series [9] is 1 µg/mL; in [10] it was 8 µg/mL; in series [11], 0.5 µg/mL; in series [12], 2 µg/mL; in [13], 8 µg/mL; in series [14] it was 0.007 µg/mL. In addition, the MIC is 0.125 µg/mL in series [15] and 2 µg/mL in series [16]. Moreover, the “fold change (FC)” value was found to be 256 in [4] and 64 in series [6].
As to `Cl.Cl.Nc1nc(-c2ccc(NC(=O)Nc3ccc(-c4c[nH]c(N)n4)c(F)c3)cc2F)c[nH]1`, the MIC was above 200 µM in [1]; at most 0.062 µg/mL in series [2]; 0.5 µg/mL in [3]; 2 µg/mL in series [17]; at most 0.062 µg/mL in series [6] (Acinetobacter baumannii, AB5075); 0.125 µg/mL in series [7]. In addition, the MIC is 0.25 µg/mL in [22]; 0.5 µg/mL in series [23]; 1 µg/mL in series [24]; 1 µg/mL in [25]; 0.5 µg/mL in series [26]; 1 µg/mL in series [27]. Moreover, the MIC in series [8] stood at 0.5 µg/mL; in series [9], 1 µg/mL; in [10] it was 2 µg/mL; in series [28] it was 16 µg/mL; in [11] it was 0.125 µg/mL; in series [12], 0.5 µg/mL. Further, the minimum inhibitory concentration (MIC) in [13] was determined as 1 µg/mL; in series [29] it was 8 µg/mL; in series [14], 0.125 µg/mL; in series [15] it was 0.25 µg/mL; in [16] it was 1 µg/mL. In addition, the “fold change (FC)” value in series [4] is “>=512”; in series [18], 64; in [19], 256; in series [30], 4. Moreover, the IC50 at 24 h in series [20] came to 127 µg/mL. In series [21], the selectivity ratio was 52.9. Also, the Stability was 83% in series [31] and 82% in series [32].
